TRPC6 inh = blocks the mouse TRPC6 cation channel; Q61143; B-score at 10 µM; AID 2553; actives 1.1% (n = 310,000); HEK293-TRPC6, membrane potential dye, ACh-evoked depolarization; stronger effect = lower value;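 active = B-score under library mean minus 3 SD, initial fluorescence not abnormally high, positive integrated signal ratio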;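 also: B-score derived from integrated fluorescence ratio over the kinetic read; more negative B-score means stronger inhibition of depolarization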
Target sequence (Q61143 whole entry, looked up): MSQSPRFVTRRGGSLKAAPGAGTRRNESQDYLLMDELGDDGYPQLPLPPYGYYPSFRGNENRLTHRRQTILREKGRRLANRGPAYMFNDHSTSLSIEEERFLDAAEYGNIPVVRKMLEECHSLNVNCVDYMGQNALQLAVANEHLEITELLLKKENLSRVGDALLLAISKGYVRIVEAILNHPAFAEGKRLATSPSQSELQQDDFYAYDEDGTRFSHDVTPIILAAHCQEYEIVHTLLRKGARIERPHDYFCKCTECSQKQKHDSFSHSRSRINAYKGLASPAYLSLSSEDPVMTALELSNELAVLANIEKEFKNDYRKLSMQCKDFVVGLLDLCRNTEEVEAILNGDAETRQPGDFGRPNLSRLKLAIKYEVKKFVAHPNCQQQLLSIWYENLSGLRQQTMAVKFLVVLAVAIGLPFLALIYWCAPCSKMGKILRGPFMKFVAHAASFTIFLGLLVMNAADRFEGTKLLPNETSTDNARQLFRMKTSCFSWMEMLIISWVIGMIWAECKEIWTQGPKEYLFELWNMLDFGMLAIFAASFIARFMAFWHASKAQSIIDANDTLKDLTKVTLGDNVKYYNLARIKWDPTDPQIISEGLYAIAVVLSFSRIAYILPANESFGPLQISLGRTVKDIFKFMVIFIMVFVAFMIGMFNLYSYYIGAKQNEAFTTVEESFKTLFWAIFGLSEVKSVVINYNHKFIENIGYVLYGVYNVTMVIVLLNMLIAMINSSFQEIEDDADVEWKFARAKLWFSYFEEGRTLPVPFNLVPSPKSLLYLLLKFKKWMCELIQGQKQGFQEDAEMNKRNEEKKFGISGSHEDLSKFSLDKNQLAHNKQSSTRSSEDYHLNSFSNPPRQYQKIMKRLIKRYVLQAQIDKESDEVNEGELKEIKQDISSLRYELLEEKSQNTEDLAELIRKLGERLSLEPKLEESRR
TRPC4 block = inhibitors of mouse TRPC4 channel; HEK293 TRPC4beta/mu-opioid, DAMGO-evoked Fluo4 calcium flux; stronger effect = lower value; AID 2247; actives 0.39% (n = 300,000); Q9QUQ5; B-score at 10 µM;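 active = B-score over 3 SD under the library average, no early fluorescence shift, positive overall ratio signal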
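material = TRPC4beta/mu-opioid receptor HEK293 cell line | probe or stimulus = sequential submaximal and maximal DAMGO stimulation | compound dosing = one concentration per compound | measured by = Fluo4 Ca2+ flux fluorescence | evaluation = integrated fluorescence ratio relative to baseline, converted to per-well B score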
TRPC6 activator = mouse TRPC6 channel activation; actives 0.13% (n = 310,000); B-score at 10 µM; AID 2550; HEK293-TRPC6 membrane potential dye fluorescence; stronger effect = higher value;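 active = B-score of the integrated fluorescence ratio above library mean plus 3 SD, and starting fluorescence ratio within library mean plus 5 SD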;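 also: higher score means more depolarization so channel activation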
TRPC4 PAM = allosteric potentiators of mouse TRPC4 channel | Q9QUQ5 | HEK293 TRPC4beta/mu-opioid, DAMGO EC20, Fluo-4 Ca2+ flux; stronger effect = higher value | B-score at 10 µM | actives 0.42% (n = 310,000) | AID 2227;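 active = B-score of calcium response area above 5 SD of library B-scores, with initial fluorescence ratio within 5 SD of library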;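 also: B-score of integrated fluorescence ratio over time as area under calcium response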
TRPC4 act = activators of mouse TRPC4 channel; Q9QUQ5; HEK293 TRPC4beta/mu-opioid, Fluo4 calcium fluorescence; stronger effect = higher value; B-score at 10 µM; actives 0.49% (n = 310,000); AID 2237;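 active = B-score above 5 SD of library B-scores, and initial fluorescence ratio not above library mean plus 5 SD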;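 also: positive B-score marks a calcium rise read as TRPC4 activation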
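Assay system – TRPC4beta and mu-opioid receptor HEK293 stable cells · Measured by – Fluo4 fluorescence, kinetic · Schedule – dye loading 45 min room temperature, 110 s kinetic read · Read-out – B-scored integrated calcium fluorescence ratio · Controls – buffer and maximal DAMGO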
TRPC4 spec 2 = second selectivity test of TRPC6 inhibitors: effect on mouse TRPC4; shares compounds with TRPC6 inh; HEK293 TRPC4/MOR, membrane potential dye fluorescence; channel activated by saturating DAMGO dose; inhibition, % at 10 µM; actives 42% (n = 920); AID 2776;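 active = compounds whose fluorescence signal differed from control wells by over 3 SD, either direction, in both duplicate plates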
TRPC4 spec = selectivity of TRPC6 inhibitors: effect on mouse TRPC4; HEK293 TRPC4/mu-opioid, membrane potential fluorescence; shares compounds with TRPC6 inh; AID 2777; activity change, negative = inhibition, % at 10 µM; actives 61% (n = 920);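 active = rise or fall in signal beyond 3 SD of buffer-only wells in both replicate plates, either sign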;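 also: integrated kinetic ratio of fluorescence range over baseline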
HEK293 MPD ctr 2-1 = second check of TRPC6 inhibitor effects in parental HEK293 cells; signal change vs control, % at 10 µM; parental HEK293 membrane potential dye fluorescence; maximal acetylcholine challenge after compound addition; actives 31% (n = 920); shares compounds with TRPC6 inh;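 active = membrane potential signal moving either way by over 3 SD of the maximum-effect control, in both duplicate plates, meaning non-specific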
HEK293 MPD ctr-1 = checks TRPC6 inhibitor effects in parental HEK293 cells; shares compounds with TRPC6 inh; parental HEK293 membrane potential dye fluorescence; membrane potential signal change, % at 10 µM; actives 60% (n = 920);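 active = membrane potential signal shifting up or down by more than 3 SD of buffer-only wells, on both duplicate plates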
HEK293 MPD ctr-2 = counter-screen for TRPC6 modulators: effect in parental HEK293 cells | membrane potential dye fluorescence | AID 488924 | shares compounds with TRPC6 inh | actives 51% (n = 2,400) | membrane potential signal change, % at 10 µM;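 active = membrane potential signal moves up or down beyond 5 SD from buffer-only wells, on both duplicate plates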
HEK293 MPD ctr 2-2 = second counter-screen for TRPC6 modulators: effect in parental HEK293 cells; inhibition, % at 10 µM; membrane potential dye fluorescence; after compound, maximal acetylcholine stimulation; actives 14% (n = 2,400); shares compounds with TRPC6 inh;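 active = membrane potential signal drops by more than 5 SD from the mean control signal, in both duplicate plates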;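 also: plate controls were acetylcholine ECmax control wells for no effect and buffer only wells for full effect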
TRPC4 ctr mod = mouse TRPC4 off-target activity of TRPC6 modulators | shares compounds with TRPC6 inh | HEK293 TRPC4/mu-opioid, membrane potential fluorescence | actives 69% (n = 2,400) | percent change from control (negative = decrease, positive = increase), % at 10 µM;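 active = membrane potential signal moved up or down beyond 5 SD of buffer control wells, in both duplicate plates, actives on both sides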;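 also: plate controls were assay buffer wells for no effect and DAMGO maximal-effect wells for full effect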
TRPC4/MOR inh 2 = second check of whether TRPC6 modulators also affect mouse TRPC4; shares compounds with TRPC6 inh; HEK293 TRPC4/mu-opioid, membrane potential dye fluorescence; stimulated with maximal-effect DAMGO; inhibition, % at 10 µM; actives 55% (n = 2,400);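 active = drop in membrane potential signal beyond 5 SD of the control wells in both duplicate plates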;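 also: TRPC4 counter screen for TRPC6 hits run under conditions tuned for TRPC6 not TRPC4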
TRPC6 block conf = confirmation of mouse TRPC6 inhibitors; shares compounds with TRPC6 inh; HEK293-TRPC6, membrane potential dye, ACh-evoked depolarization; inhibition, % at 10 µM; actives 43% (n = 3,300); AID 488960;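 active = fluorescence ratio falls more than 5 SD below the full-stimulation control mean, in both duplicate runs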;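 also: integrated fluorescence ratio of peak minus minimum over baseline after agonist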
TRPC6 act conf = mouse TRPC6 activator confirmation. HEK293-TRPC6 membrane potential dye fluorescence, FDSS. shares compounds with TRPC6 inh. activation, % at 10 µM. actives 11% (n = 2,800);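 active = ratio signal rise beyond 5 SD above unstimulated control wells' mean, seen in both duplicate runs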;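 also: plate controls were buffer EC0 wells for no effect and acetylcholine ECmax response for full effect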
Numbers without * were called inactive; i = inactive; . = no result given; + = active, no number. Sampled rows, rich in hits. Any-hit rate of the full collection: about 2.3%.

SMILES | TRPC6 inh | TRPC4 block | TRPC6 activator | TRPC4 PAM | TRPC4 act | HEK293 MPD ctr-2 | HEK293 MPD ctr 2-2 | TRPC4 ctr mod | TRPC4/MOR inh 2 | TRPC6 block conf | TRPC6 act conf | others
C=CCc1ccccc1OCC(O)CN1CCN(c2ccc(OC)cc2)CC1 (centres undefined) | -5.33* | i | i | i | i | i | i | i | 54.5%* | 60.5%* | i
COC(=O)C1CCN(C2=C(NS(=O)(=O)c3ccc(Cl)cc3)C(=O)c3ccccc3C2=O)CC1 | -6.86* | i | i | i | i | . | . | . | . | i | i | TRPC4 spec 2=80.0%*;TRPC4 spec=-17.9%*;HEK293 MPD ctr 2-1=i;HEK293 MPD ctr-1=-249.5%*
Clc1ccc(OCCCCCN2CCCC2)c(Br)c1 | -5.13* | i | i | i | i | 121.0%* | i | 22.0%* | 33.5%* | i | .
CCCCC[n+]1cccc2c3ccccc3ccc21 | -9.24* | i | i | i | i | -238.0%* | i | -39.0%* | 66.0%* | 58.5%* | i
CCCCn1c(-c2ccc([N+](=O)[O-])cc2)n[nH]c1=S | -14.8* | i | i | i | i | . | . | . | . | 84.6%* | i | TRPC4 spec 2=i;TRPC4 spec=i;HEK293 MPD ctr 2-1=-17.5%*;HEK293 MPD ctr-1=i
CCCc1[nH]nc2c1C(Cc1ccccc1)C(C#N)=C(N)O2 (centres undefined) | i | i | i | i | i | . | . | . | . | . | .
COc1cc(NC(=O)CN2CCN(Cc3ccc4c(c3)OCO4)CC2)cc(OC)c1 | i | i | i | i | i | . | . | . | . | . | .
CC(=O)N1CCN(CC(=O)NC(=O)Nc2ccc3c(c2)OCCO3)CC1 | i | i | i | i | i | . | . | . | . | . | .
CN1CCc2c1nc1ccccc1c2NC(=O)CN1CCCC1 | -6.49* | i | i | i | i | -278.0%* | i | -46.0%* | 46.0%* | i | i
CCN1C(=O)[C@H]2[C@@H](c3ccc(OC)cc3)N3C(=O)CN(CCOC)C(=O)[C@@]3(C)[C@H]2C1=O | i | i | i | i | i | . | . | . | . | . | .
CC(=O)Nc1ccc(S(=O)(=O)N(Cc2ccccc2)C(C)C)cc1 | i | i | i | i | i | . | . | . | . | . | .
CCOc1ccc(S(=O)(=O)Nc2cccc(Cl)c2)cc1 | i | i | i | i | i | . | . | . | . | . | .
Cc1nnc(Nc2ccc(C(=O)NCCO)cc2)c2ccccc12 | i | i | i | i | i | . | . | . | . | . | .
Cc1ccc(S(=O)(=O)N2CCN(C(=O)Cc3ccc4c(c3)OCCO4)CC2)cc1C | -6.08* | i | i | i | i | i | i | i | i | i | i
COCCSc1ccccc1C(=O)N1CCN(c2ccccc2)CC1 | i | i | i | i | i | . | . | . | . | . | .
COc1ccc(/C=N/n2c(C)nc3ccccc3c2=O)cc1OC | -6.27* | i | i | i | i | i | i | i | i | i | i
CCCn1c2ccc(F)cc2c2nnc(SCCN3CCCCC3)nc21 | i | i | i | i | i | . | . | . | . | . | .
O=C(COC(=O)CNC(=O)c1ccc(Cl)cc1Cl)Nc1cccc(S(=O)(=O)N2CCCC2)c1 | i | i | i | i | i | . | . | . | . | . | .
COc1ccc(CCn2c(=N)c(C(=O)NC3CCCC3)cc3c(=O)n4cccc(C)c4nc32)cc1 | -5.26* | i | i | i | i | -121.0%* | i | -38.0%* | 49.0%* | 36.5%* | i
COc1cccc(NC(=O)c2sc3ncn(CC(=O)N4CCN(c5ccccn5)CC4)c(=O)c3c2C)c1 | i | i | i | i | i | . | . | . | . | . | .
CCC(C)[C@H](NC(=O)[C@@H]1Cc2c([nH]c3ccccc23)C2c3ccccc3C(=O)N21)C(=O)N1CCC[C@@H]1C(=O)O (some centres undefined) | i | i | i | i | i | . | . | . | . | . | .
Cc1c(Br)c([N+](=O)[O-])nn1CC(=O)N1CCc2ccccc2C1 | i | i | i | i | i | . | . | . | . | . | .
COc1ccc(C(=O)N/N=C/c2sc3ccccc3c2O)cc1 | i | i | 12.1* | i | i | + | + | 112.5%* | 39.5%* | . | 197.5%*
CC(C)(C)NS(=O)(=O)c1cnc(Cl)c(Cl)c1 | i | i | i | i | i | . | . | . | . | . | .
O=C(/C=C/c1ccccc1)N(c1ccccn1)C1CCCCC1 | i | i | i | i | i | . | . | . | . | . | .
CC(C)Oc1ccc(C(CCN)C2CCCCC2)cc1 (centres undefined) | -6.74* | i | i | i | i | . | . | . | . | i | i | TRPC4 spec 2=51.0%*;TRPC4 spec=i;HEK293 MPD ctr 2-1=i;HEK293 MPD ctr-1=i
CC(=Nc1ccccc1)c1sc2ccccc2c1O | i | i | 12.7* | i | i | 395.0%* | i | 56.0%* | i | i | 115.5%*
COc1cccc(Cl)c1NC(=O)N1CCN(c2cc(C)nc3ccccc23)CC1 | -9.74* | i | i | i | i | -145.5%* | i | -38.5%* | 74.5%* | 47.5%* | i
Cc1ccc2nc3c(c(N)c2c1)CCN3C | -7.07* | -7* | i | i | i | . | . | . | . | 57.9%* | i | TRPC4 spec 2=51.0%*;TRPC4 spec=-27.0%*;HEK293 MPD ctr 2-1=13.0%*;HEK293 MPD ctr-1=-460.0%*

Screening results as filed in PubChem BioAssay.
